Calls of active or inactive are those of the source. No cut-off for these calls is given here.
Assays:
[1] = system: L1210; assay: Screen growth rate of L1210 leukemic cells in the presence of compound at 100 uM expressed as percent of control; type: functional, Mus musculus
Method in brief: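 L1210 cells grown in static suspension at 38 °C in Fischer's medium with continuous 100 μM compound for 3 days. Growth rate = ratio of control to treated population doubling time, expressed as % of control; if growth slowed, the final rate over the 3-day period was used.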

[2] = system: L1210; assay: Compound was tested in vitro for antiproliferative activity against L1210 leukemic cells; type: functional, cell-based; conditions: Mus musculus
Method in brief: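 Mouse L1210 leukemia cells grown in static suspension culture at 38 °C in Fischer's medium. Cells were exposed continuously to a range of concentrations for 3 days. Growth rate = control doubling time / treated doubling time, as % of control; the final rate was used if growth slowed. IC50 = concentration reducing growth rate to 50% of control.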

[3] = system: Acanthocheilonema viteae; assay: Antifilarial activity against adult worm of A. viteae in jirds at 100 mg/kg x 5 days administered subcutaneously; No activity; type: functional, organism-based; design: dose 100 mg/kg
[4] = system: Brugia pahangi; assay: Compound tested for anti-filarial activity against adult worm of Brugia pahangi in jirds at 100 mg/kg x 5 days administered subcutaneously; No activity; type: functional, organism-based; design: dose 100 mg/kg
[5] = system: L1210; assay: Compound was tested in vitro for antiproliferative activity against L1210 leukemic cells; No significant inhibition; type: functional, cell-based, Mus musculus
[6] = target: GMP synthase [glutamine-hydrolyzing] (Mus musculus, UniProt Q3THK7); assay: In vitro inhibitory activity against partially purified GMP synthetase in L1210 cells
GMP synthase [glutamine-hydrolyzing], sequence (Q3THK7 whole entry): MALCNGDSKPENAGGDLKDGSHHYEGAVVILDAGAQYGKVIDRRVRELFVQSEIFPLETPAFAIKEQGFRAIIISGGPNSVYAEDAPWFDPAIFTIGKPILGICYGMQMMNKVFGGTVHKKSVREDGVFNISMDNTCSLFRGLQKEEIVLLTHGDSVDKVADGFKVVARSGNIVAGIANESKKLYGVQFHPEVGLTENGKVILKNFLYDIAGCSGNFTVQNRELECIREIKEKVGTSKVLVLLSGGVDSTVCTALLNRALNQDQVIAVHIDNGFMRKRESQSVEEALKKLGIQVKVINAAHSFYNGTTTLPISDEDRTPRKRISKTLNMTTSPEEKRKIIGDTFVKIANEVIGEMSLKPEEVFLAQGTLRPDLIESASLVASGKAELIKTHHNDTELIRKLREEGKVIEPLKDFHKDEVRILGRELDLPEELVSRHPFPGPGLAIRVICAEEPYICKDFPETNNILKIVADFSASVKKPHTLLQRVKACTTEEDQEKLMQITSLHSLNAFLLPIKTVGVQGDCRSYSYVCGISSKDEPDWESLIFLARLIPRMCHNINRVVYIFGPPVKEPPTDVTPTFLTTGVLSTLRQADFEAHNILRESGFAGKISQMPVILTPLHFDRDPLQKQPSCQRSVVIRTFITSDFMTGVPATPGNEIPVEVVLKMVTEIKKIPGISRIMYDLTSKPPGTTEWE

Structure (SMILES)	GR [1] [%]	IC50 [2] [µM]	Activity [3]	Activity [4]	IC50 [5]	IC50 [6] [µM]
CCC(=O)Nc1nc(CN=C=S)c[se]1	0	3.5	inactive	inactive		
COC(=O)Nc1nc(CN=C=S)cs1			inactive	inactive		
CC(C)C(=O)Nc1nc(CN=C=S)c[se]1	0	28	inactive	inactive		
O=C(Nc1nc(CCl)c[se]1)c1ccccc1	101		inactive	inactive	Not Active	
CC(C)C(=O)Nc1nc(CN=C=S)cs1	0	8.2	inactive	inactive		
CC(C)(C)C(=O)Nc1nc(CN=C=S)c[se]1	0	18	inactive	inactive		
Cc1ccc(C(=O)Nc2nc(CN=C=S)cs2)cc1	25	0.48	inactive	inactive		
O=C(Nc1nc(CN=C=S)cs1)c1ccc(Cl)c(Cl)c1	0	0.82	inactive	inactive		
CC(C)(C)c1ccc(C(=O)Nc2nc(CN=C=S)cs2)cc1	72	> 100	inactive	inactive		
O=C(Nc1nc(CN=C=S)cs1)c1ccc(Cl)cc1	0	0.22	inactive	inactive		
CC(C)(C)C(=O)Nc1nc(CN=C=S)cs1	28	4.3	inactive	inactive		
Nc1nc(CN=C=S)cs1	0	26	inactive	inactive		
CC(=O)Nc1nc(CCl)c[se]1	65	> 100	inactive	inactive		
COc1ccc(C(=O)Nc2nc(CN=C=S)cs2)cc1	0	0.44	inactive	inactive		
O=C(Nc1nc(CCl)cs1)c1ccccc1	100		inactive	inactive	Not Active	
O=C(Nc1nc(CN=C=S)cs1)c1ccc(C(F)(F)F)cc1	0	0.5	inactive	inactive		
O=C(Nc1nc(CN=C=S)cs1)C(F)(F)F	20		inactive	inactive		
CC(=O)Nc1nc(CCl)cs1	75	> 100	inactive	inactive		
O=C(Nc1nc(CN=C=S)cs1)c1ccccc1	0	0.2	inactive	inactive		0.35
Nc1nc(CN=C=S)c[se]1	0	21	inactive	inactive		
CC(=O)Nc1nc(CN=C=S)c[se]1	14	30	inactive	inactive		
CCC(=O)Nc1nc(CN=C=S)cs1	0	6.8	inactive	inactive		
O=C(Nc1nc(CN=C=S)c[se]1)c1ccccc1	13	0.9	inactive	inactive		
O=C(Nc1nc(CN=C=S)cs1)c1ccc(F)cc1	0	1.1	inactive	inactive		
CC(=O)Nc1nc(CN=C=S)cs1	1	5.2	inactive	inactive		
